Measured values from publication PMC9040061 (ACS infectious diseases, 2020).
Residue numbers refer to the chain shown, from its start. pIC50, pKd: −log10 of the molar value. Converted amounts (≈) assume the structure as drawn.

Experiments:
wild-type EfaUPPS = wild-type EfaUPPS (Enterococcus faecalis, UniProt Q831K9); assay: Surface plasmon resonance binding assay; conditions: for pKd: read-out: equilibrium dissociation constant (KD), SPR, wild-type EfaUPPS, one-state binding model
E. coli 70S ribosome = assay: In vitro translation inhibition assay; format: biochemical, Escherichia coli; conditions: read-out: IC50, in vitro translation, PURE system
[1] = target: recombinant S. aureus UPPS (SauUPPS) (Staphylococcus aureus, UniProt P60477); assay: UPPS inhibition assay; format: biochemical
[2] = target: recombinant E. faecalis UPPS (EfaUPPS) (Enterococcus faecalis, UniProt Q831K9); assay: UPPS inhibition assay; format: biochemical; conditions: for pIC50: EfaUPPS, enzyme-coupled fluorescence assay
[3] = target: recombinant E. coli UPPS (EcoUPPS) (Escherichia coli, UniProt P60472); format: biochemical
EfaUPPS H46W mutant = assay: UPPS inhibition assay, mutant enzyme; format: biochemical, Enterococcus faecalis; conditions: H46W mutant versus wild-type EfaUPPS
Summary of the method: (§1)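 Mutant E. faecalis UPPS was His-tagged in pET28a, expressed in E. coli BL21(DE3) (1 mM IPTG, 16 °C, 16 h) and purified by Ni-NTA and gel filtration. Assays ran 30 min at 37 °C in 100 mM Tris-HCl pH 7.5, 0.5 mM MgCl2, 50 mM KCl, 35 μM IPP, 5 μM FPP, 0.005% Triton X-100, and were EDTA-stopped. Released pyrophosphate was read by coupled fluorescence (316/456 nm). Mutant IC50 was compared with wild type; at least three biological replicates.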

EfaUPPS W228A mutant = assay: UPPS inhibition assay, mutant enzyme; format: biochemical, Enterococcus faecalis; conditions: W228A mutant versus wild-type EfaUPPS
Summary of the method: as §1

EfaUPPS M28W mutant [4] = target: T1, EfaUPPS M28W mutant (Enterococcus faecalis, UniProt Q831K9, M34W); assay: UPPS inhibition assay, mutant enzyme; format: biochemical; conditions: M28W mutant versus wild-type EfaUPPS
T1 sequence (Q831K9 1-271 M34W): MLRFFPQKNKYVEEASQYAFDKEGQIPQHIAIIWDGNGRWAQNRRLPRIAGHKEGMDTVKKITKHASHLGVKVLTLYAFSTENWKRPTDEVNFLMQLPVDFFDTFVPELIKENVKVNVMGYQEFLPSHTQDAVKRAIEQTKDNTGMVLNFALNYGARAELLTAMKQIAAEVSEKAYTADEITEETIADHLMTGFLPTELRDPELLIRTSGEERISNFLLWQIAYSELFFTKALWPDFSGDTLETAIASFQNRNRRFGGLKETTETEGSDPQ
Summary of the method: as §1

normal E. coli species = assay: MIC, microtiter broth dilution; format: cell-based, Escherichia coli
Summary of the method: (§2)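 MICs were measured by broth microdilution in LB broth against E. coli DH5α, BL21(DE3) and BAS 849, the last an outer-membrane-defective strain with raised permeability. Tetracycline and ampicillin served as reference antibiotics. Values are means of at least three biological replicates.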

EfaUPPS D29A mutant = EfaUPPS D29A mutant (Enterococcus faecalis, UniProt Q831K9, D35A); assay: UPPS inhibition assay, mutant enzyme; format: biochemical
Summary of the method: as §1

EfaUPPS M28A mutant = assay: UPPS inhibition assay, mutant enzyme; format: biochemical, Enterococcus faecalis; conditions: M28A mutant versus wild-type EfaUPPS
Summary of the method: as §1

EfaUPPS N31A mutant = EfaUPPS N31A mutant (Enterococcus faecalis, UniProt Q831K9, N37A); assay: UPPS inhibition assay, mutant enzyme; format: biochemical
Summary of the method: as §1

EfaUPPS M28E mutant = assay: UPPS inhibition assay, mutant enzyme; format: biochemical, Enterococcus faecalis; conditions: M28E mutant versus wild-type EfaUPPS
Summary of the method: as §1

EfaUPPS N31E mutant [5] = target: T2, EfaUPPS N31E mutant (Enterococcus faecalis, UniProt Q831K9, N37E); assay: UPPS inhibition assay, mutant enzyme; format: biochemical; conditions: N31E mutant versus wild-type EfaUPPS
T2 sequence (Q831K9 1-271 N37E): T1 sequence (Q831K9 1-271 M34W) with W34M, N37E
Summary of the method: as §1

[6] = test system: E. coli BAS 849 transformed with the empty vector pQE80L; assay: In vivo growth inhibition assay on agar; format: cell-based, Escherichia coli; conditions: compound at 8 μg/mL, IPTG 0.5 mM
Summary of the method: (§3)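 E. coli BAS 849 carried pQE80L (T5 promoter) either empty or bearing the UPPS gene from E. faecalis ATCC 29212, S. aureus ATCC 29213 or E. coli DH5α. Cultures were spread on LB agar with ampicillin, IPTG and test compound, incubated overnight at 37 °C and scored for growth.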

EfaUPPS N31E mutant [7] = target: T2, EfaUPPS N31E mutant; assay: Surface plasmon resonance binding assay; conditions: SPR
Summary of the method: (§4)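 Point mutants of E. faecalis UPPS were made by site-directed mutagenesis and purified like wild type (Ni-NTA, then gel filtration). Enzyme (50 μg/mL) was amine-coupled to a carboxymethyl dextran chip. Test compound (0.4–50 μM) in phosphate-buffered saline with 0.005% Tween-20, pH 7.8, was flowed at 25 μL/min: 1.5 min association, 2.5 min dissociation. Reference-cell signal was subtracted, and KD came from a 1:1 model.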

EfaUPPS F73S mutant = EfaUPPS F73S mutant (Enterococcus faecalis, UniProt Q831K9, F79S); assay: UPPS inhibition assay, mutant enzyme; format: biochemical
Summary of the method: as §1

EfaUPPS N31F mutant = assay: UPPS inhibition assay, mutant enzyme; format: biochemical, Enterococcus faecalis; conditions: N31F mutant versus wild-type EfaUPPS
Summary of the method: as §1

[8] = test system: UPPS-overexpressed E. coli BAS 849; assay: In vivo growth inhibition assay on agar; format: cell-based, Escherichia coli; conditions: overexpression of EfaUPPS, SauUPPS and EcoUPPS; compound at 8 μg/mL; IPTG 0.5 mM
Summary of the method: as §3

EfaUPPS S74T mutant = EfaUPPS S74T mutant (Enterococcus faecalis, UniProt Q831K9, S80T); assay: UPPS inhibition assay, mutant enzyme; format: biochemical
Summary of the method: as §1

Escherichia coli BAS 849 = assay: MIC, microtiter broth dilution; format: cell-based; conditions: E. coli BAS 849, deficient outer-membrane structure
Summary of the method: as §2

EfaUPPS M28W mutant [9] = target: T1, EfaUPPS M28W mutant; assay: Surface plasmon resonance binding assay; conditions: SPR
Summary of the method: as §4

EfaUPPS R42A mutant = EfaUPPS R42A mutant (Enterococcus faecalis, UniProt Q831K9, R48A); assay: UPPS inhibition assay, mutant enzyme; format: biochemical
Summary of the method: as §1

recombinant E. coli UPPS (EcoUPPS), sequence (P60472 whole entry): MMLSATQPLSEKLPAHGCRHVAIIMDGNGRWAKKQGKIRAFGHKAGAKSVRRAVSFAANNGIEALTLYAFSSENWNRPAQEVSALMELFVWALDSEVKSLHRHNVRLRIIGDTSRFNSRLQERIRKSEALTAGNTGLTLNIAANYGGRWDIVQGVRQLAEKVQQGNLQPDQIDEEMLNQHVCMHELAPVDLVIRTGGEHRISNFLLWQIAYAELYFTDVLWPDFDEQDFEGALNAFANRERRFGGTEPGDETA

CN(C)[C@@H]1C(O)=C(C(N)=O)C(=O)[C@@]2(O)C(O)=C3C(=O)c4c(O)cccc4[C@@](C)(O)[C@H]3C[C@@H]12 [Tet, tetracycline, reference compound]
SPR binding signals (wild-type EfaUPPS; EfaUPPS): cannot detect any binding signals | pIC50 (E. coli 70S ribosome): 4.82 | IC50 fold higher than that for VirA [1]: 6 fold | IC50 fold higher than that for VirA [2]: 12 fold | IC50 fold higher than that for VirA [3]: 6 fold

COc1cc(O)c2c(O)c3c(c4c2c1[C@]1(C4)C(C)=CCCC1(C)C)[C@H](O)[C@@]1(O)CC(=O)C(C(N)=O)=C(O)[C@@]1(O)C3=O [VirA, viridicatumtoxin A]
pKd (wild-type EfaUPPS): 3.91 | pIC50 (E. coli 70S ribosome): 3.15 | IC50-MT/IC50-WT (EfaUPPS H46W mutant): 4.5 | IC50-MT/IC50-WT (EfaUPPS W228A mutant): 6.0 | IC50-MT/IC50-WT (EfaUPPS M28W mutant [4]): 0.2 | MIC (normal E. coli species): > 64 mg/L | susceptibility of mutant compared with wild-type enzyme (EfaUPPS D29A mutant): more susceptible | IC50-MT/IC50-WT (EfaUPPS M28A mutant): 0.5 | change of IC50 of mutant compared with wild-type enzyme (EfaUPPS N31A mutant): decreased IC50 | IC50-MT/IC50-WT (EfaUPPS M28E mutant): 123.3 | IC50-MT/IC50-WT (EfaUPPS N31E mutant [5]): 42.4 | growth of E. coli BAS 849 [6]: completely inhibited | pKd (EfaUPPS N31E mutant [7]): 3.49 | binding affinity decreased, fold, versus wild type (EfaUPPS N31E mutant [7]): approximately 3 fold | change of IC50 of mutant compared with wild-type enzyme (EfaUPPS F73S mutant): decreased IC50 | IC50-MT/IC50-WT (EfaUPPS N31F mutant): 10.7 | growth of E. coli BAS 849 [8]: rescued the cell growth | change of IC50 of mutant compared with wild-type enzyme (EfaUPPS S74T mutant): decreased IC50 | pIC50 ([1]; SauUPPS): 5.39 | pIC50 [2]: 5.80 | pIC50 ([3]; EcoUPPS): 5.41 | MIC (Escherichia coli BAS 849): 8 mg/L (≈ 14.1 µM) | pKd (EfaUPPS M28W mutant [9]): 5.01 | binding affinity fold higher than the wild-type enzyme (EfaUPPS M28W mutant [9]): about 12 fold | susceptibility of mutant compared with wild-type enzyme (EfaUPPS R42A mutant): more susceptible

viridicatumtoxin B [VirB]
pKd (wild-type EfaUPPS): 4.94 | pIC50 (E. coli 70S ribosome): 3.22 | MIC (normal E. coli species): > 64 mg/L | growth of E. coli BAS 849 [6]: completely inhibited | growth of E. coli BAS 849 [8]: rescued the cell growth | pIC50 [2]: 7.24 | MIC (Escherichia coli BAS 849): 8 mg/L
